Converted amounts (≈) assume the structure as drawn. The source made the active and inactive calls. The calls are words filed in the database; no cut-off is given here.
How the values were obtained:
Streptococcus mutans [1] = experiment: Antibacterial activity against Streptococcus mutans ATCC 25175 after 24 hrs by broth microdilution method; settings: ATCC 25175, 24 h
Prevotella intermedia [2] = experiment: Antibacterial activity against Prevotella intermedia ATCC 25611 after 48 hrs by broth microdilution method; assay type: functional; settings: ATCC 25611, 48 h
Outline: (§1)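 Broth microdilution MIC for obligate anaerobes, run in their growth media (Wilkins–Chalgren for F. nucleatum and P. intermedia; supplemented Todd Hewitt broth for P. gingivalis). Inoculum suspended in Brucella broth, final 5 × 10^6 cfu/ml. Twofold dilutions, final 0.12–128 µg/ml. Incubated anaerobically (90% N2/5% H2/5% CO2) at 37 °C for 48 h; MIC is the lowest concentration without turbidity.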

Actinomyces viscosus [3] = experiment: Antibacterial activity against Actinomyces viscosus ATCC 15987 after 24 hrs by broth microdilution method; settings: ATCC 15987, 24 h
Porphyromonas gingivalis [4] = experiment: Antibacterial activity against Porphyromonas gingivalis ATCC 33277 after 48 hrs by broth microdilution method; assay type: functional; settings: ATCC 33277, 48 h
Outline: as §1

Streptococcus sanguinis [5] = experiment: Antibacterial activity against Streptococcus sanguinis ATCC 10556 after 48 hrs by broth microdilution method; assay type: functional; settings: ATCC 10556, 48 h
Streptococcus mutans [6] = experiment: Antibacterial activity against Streptococcus mutans ATCC 25175 after 48 hrs by broth microdilution method; assay type: functional; settings: ATCC 25175, 48 h
Actinomyces viscosus [7] = experiment: Antibacterial activity against Actinomyces viscosus ATCC 15987 after 48 hrs by broth microdilution method; assay type: functional; settings: ATCC 15987, 48 h
Streptococcus sanguinis [8] = experiment: Antibacterial activity against Streptococcus sanguinis ATCC 10556 after 24 hrs by broth microdilution method; settings: ATCC 10556, 24 h
Fusobacterium nucleatum [9] = experiment: Antibacterial activity against Fusobacterium nucleatum ATCC 10953 after 48 hrs by broth microdilution method; assay type: functional; settings: ATCC 10953, 48 h
Outline: as §1

Streptococcus mutans [10] = experiment: Antibacterial activity against Streptococcus mutans ATCC 25175 assessed as decrease in cell viability at 2 time MIC after 60 mins by serial dilution method relative to control; assay type: functional
Outline: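 S. mutans suspension from an 18 h culture (~1 × 10^9 cfu/ml) diluted 1:20 into phosphate buffer containing compound at 2 × MIC. Incubated 60 min at 37 °C, then serially diluted in saline and plated on BHI agar. Colonies counted after 48 h at 37 °C in 5% CO2; viability given as CFU/ml relative to untreated cells.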

Streptococcus mutans [11] = experiment: Antibacterial activity against Streptococcus mutans ATCC 25175 assessed as 280 nm absorbing material release at 2 time MIC after 60 mins by spectrophotometric analysis; assay type: functional, organism-based
Outline: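 S. mutans prepared in 50 mmol/l phosphate pH 7.1 (~1 × 10^9 cfu/ml) was exposed to compound at 2 × MIC for 60 min at 37 °C. Supernatant taken after centrifugation (10,000 g, 10 min) and read at A280. Release is expressed as % of a total-release control made by lysozyme treatment (100 µg/ml, 60 min, 37 °C) plus sonication.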

Streptococcus mutans [12] = experiment: Antibacterial activity against Streptococcus mutans ATCC 25175 assessed as increase of cell membrane permeability at 2 time MIC after 60 mins propidium iodide staining by flow cytometry; assay type: functional, organism-based
Outline: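 Overnight BHI culture of S. mutans washed into 50 mmol/l sodium phosphate pH 7.1 (~1 × 10^9 cfu/ml), diluted 1:20 into buffer with compound at 2 × MIC. Incubated 60 min at room temperature; aliquots diluted in buffer and stained with propidium iodide at 10 µg/ml final on ice. The percentage of PI-stained cells was measured by flow cytometry.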

Streptococcus mutans [13] = experiment: Antibacterial activity against Streptococcus mutans ATCC 25175 assessed as inhibition of biofilm formation after 18 hrs; assay type: functional
Outline: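 Single-species S. mutans biofilm grown in flat-bottom polystyrene wells, BHI with 2% sucrose, 6 × 10^7 cfu/ml final, compound twofold 0.12–128 µg/ml, 18 h at 37 °C in 5% CO2. Wells rinsed with PBS pH 7.2, methanol-fixed, stained with 0.1% crystal violet, eluted in 95% ethanol, A595 read. % inhibition relative to untreated control; MBIC50 is the lowest concentration giving ≥50% inhibition.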

Prevotella intermedia [14] = experiment: Ratio of compound MIC to bakuchiol MIC for Prevotella intermedia ATCC 25611; assay type: functional
Streptococcus sanguinis [15] = experiment: Ratio of compound MIC to bakuchiol MIC for Streptococcus sanguinis ATCC 10556; assay type: functional
Streptococcus mutans [16] = experiment: Ratio of compound MIC to bakuchiol MIC for Streptococcus mutans ATCC 25175; assay type: functional
Fusobacterium nucleatum [17] = experiment: Ratio of compound MIC to bakuchiol MIC for sFusobacterium nucleatum ATCC 10953; assay type: functional
Porphyromonas gingivalis [18] = experiment: Ratio of compound MIC to bakuchiol MIC for Porphyromonas gingivalis ATCC 33277; assay type: functional
Actinomyces viscosus [19] = experiment: Ratio of compound MIC to bakuchiol MIC for Actinomyces viscosus ATCC 15987; assay type: functional

MIC (Streptococcus mutans [1]) | MIC (Prevotella intermedia [2]) | MIC (Actinomyces viscosus [3]) | MIC (Porphyromonas gingivalis [4]) | MIC (Streptococcus sanguinis [8]) | MIC (Fusobacterium nucleatum [9]) | SMILES | MBC (Prevotella intermedia [2]) | MBC (Porphyromonas gingivalis [4]) | MBC (Streptococcus sanguinis [5]) | MBC (Streptococcus mutans [6]) | MBC (Actinomyces viscosus [7]) | MBC (Fusobacterium nucleatum [9]) | MBIC50 (Streptococcus mutans [13]) | other results
2 µg/mL (≈ 5.76 µM) | 2 µg/mL (≈ 5.76 µM) | 2 µg/mL (≈ 5.76 µM) | 1 µg/mL (≈ 2.88 µM) | 2 µg/mL (≈ 5.76 µM) | > 128 µg/mL | CC(C)=CCC[C@@](C)(/C=C/c1ccc(N)cc1)/C=C/c1ccc(O)cc1 | 4 µg/mL (≈ 11.5 µM) | 2 µg/mL (≈ 5.76 µM) | 4 µg/mL (≈ 11.5 µM) | 4 µg/mL (≈ 11.5 µM) | 2 µg/mL (≈ 5.76 µM) | > 128 µg/mL |  | 
> 128 µg/mL | > 128 µg/mL | > 128 µg/mL | 32 µg/mL (≈ 118 µM) | > 128 µg/mL | > 128 µg/mL | C=C[C@@](C)(/C=C/c1ccc(OC)cc1)CCC=C(C)C | > 128 µg/mL | 32 µg/mL (≈ 118 µM) | > 128 µg/mL | > 128 µg/mL | > 128 µg/mL | > 128 µg/mL |  | Activity (Streptococcus mutans [10]): inactive; Activity (Streptococcus mutans [11]): Active; Activity (Streptococcus mutans [12]): Active
16 µg/mL (≈ 41 µM) | 16 µg/mL (≈ 41 µM) | 16 µg/mL (≈ 41 µM) | 2 µg/mL (≈ 5.12 µM) | 16 µg/mL (≈ 41 µM) | > 128 µg/mL | COc1ccc(/C=C/[C@@](C)(/C=C/c2ccc(O)cc2)CCC=C(C)C)cc1C=O | 32 µg/mL (≈ 81.9 µM) | 2 µg/mL (≈ 5.12 µM) | 32 µg/mL (≈ 81.9 µM) | 16 µg/mL (≈ 41 µM) | 32 µg/mL (≈ 81.9 µM) | > 128 µg/mL |  | 
16 µg/mL (≈ 59 µM) | 16 µg/mL (≈ 59 µM) | 16 µg/mL (≈ 59 µM) | 2 µg/mL (≈ 7.37 µM) | 16 µg/mL (≈ 59 µM) | 32 µg/mL (≈ 118 µM) | C=C[C@@](C)(/C=C/c1ccc(O)c(N)c1)CCC=C(C)C | 32 µg/mL (≈ 118 µM) | 4 µg/mL (≈ 14.7 µM) | 32 µg/mL (≈ 118 µM) | 32 µg/mL (≈ 118 µM) | 32 µg/mL (≈ 118 µM) | 64 µg/mL (≈ 236 µM) |  | 
32 µg/mL (≈ 75.3 µM) | 16 µg/mL (≈ 37.6 µM) | 32 µg/mL (≈ 75.3 µM) | 4 µg/mL (≈ 9.41 µM) | 16 µg/mL (≈ 37.6 µM) | 64 µg/mL (≈ 151 µM) | CCCOc1ccc(/C=C/[C@@](C)(/C=C/c2ccc(O)cc2)CCC=C(C)C)cc1Cl | 32 µg/mL (≈ 75.3 µM) | 4 µg/mL (≈ 9.41 µM) | 32 µg/mL (≈ 75.3 µM) | 8 µg/mL (≈ 18.8 µM) | 64 µg/mL (≈ 151 µM) | 128 µg/mL (≈ 301 µM) |  | 
4 µg/mL (≈ 10.2 µM) | 2 µg/mL (≈ 5.1 µM) | 4 µg/mL (≈ 10.2 µM) | 2 µg/mL (≈ 5.1 µM) | 4 µg/mL (≈ 10.2 µM) | > 128 µg/mL | COc1ccc(/C=C/[C@@](C)(/C=C/c2ccc(O)cc2)CCC=C(C)C)cc1CO | 4 µg/mL (≈ 10.2 µM) | 4 µg/mL (≈ 10.2 µM) | 8 µg/mL (≈ 20.4 µM) | 4 µg/mL (≈ 10.2 µM) | 8 µg/mL (≈ 20.4 µM) | > 128 µg/mL | 8 µg/mL | 
0.5 µg/mL (≈ 1.38 µM) | 0.5 µg/mL (≈ 1.38 µM) | 0.5 µg/mL (≈ 1.38 µM) | 0.25 µg/mL (≈ 0.69 µM) | 0.5 µg/mL (≈ 1.38 µM) | 16 µg/mL (≈ 44.1 µM) | COc1ccc(/C=C/[C@](C)(/C=C/c2ccc(O)cc2)CCC=C(C)C)cc1 | 1 µg/mL (≈ 2.76 µM) | 0.5 µg/mL (≈ 1.38 µM) | 1 µg/mL (≈ 2.76 µM) | 1 µg/mL (≈ 2.76 µM) | 1 µg/mL (≈ 2.76 µM) | 32 µg/mL (≈ 88.3 µM) | 1 µg/mL | Activity (Streptococcus mutans [10]): >80%; Ratio (Prevotella intermedia [14]): 2; Activity (Streptococcus mutans [11]): Active; Ratio (Streptococcus sanguinis [15]): 2; Ratio (Streptococcus mutans [16]): 2; Activity (Streptococcus mutans [12]): Active; Ratio (Fusobacterium nucleatum [17]): 2; Ratio (Porphyromonas gingivalis [18]): 2; Ratio (Actinomyces viscosus [19]): 2
4 µg/mL (≈ 11 µM) | 2 µg/mL (≈ 5.52 µM) | 2 µg/mL (≈ 5.52 µM) | 1 µg/mL (≈ 2.76 µM) | 2 µg/mL (≈ 5.52 µM) | 16 µg/mL (≈ 44.1 µM) | COc1ccccc1/C=C/[C@@](C)(/C=C/c1ccc(O)cc1)CCC=C(C)C | 4 µg/mL (≈ 11 µM) | 2 µg/mL (≈ 5.52 µM) | 4 µg/mL (≈ 11 µM) | 8 µg/mL (≈ 22.1 µM) | 4 µg/mL (≈ 11 µM) | 32 µg/mL (≈ 88.3 µM) | 8 µg/mL | 

— ChEMBL document CHEMBL1177882, “Novel bisstyryl derivatives of bakuchiol: targeting oral cavity pathogens” (2010)
